System: HEK-293T
Experiment: Multiplex assay against HEK293T;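 on Population Tubulin-Different-Phenotype (%): share of the cells with healthy nuclei that show this phenotype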
Assay type: toxicity, cell-based
Details: human
Method in brief: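 Values for tubulin, mitochondrial-mass and membrane-permeability phenotypes are per cents of cells with healthy nuclei. These cells were identified by CellPathfinder machine-learning gating of live cells that had been stained at seeding with Hoechst33342, BioTracker Green Microtubule Cytoskeleton Dye, MitoTracker Red and Annexin V Alexa Fluor 680 and imaged on a CQ1 microscope at 37°C and 5% CO2 after compound addition. The gating first set Hoechst high-intensity objects apart from normal cells, then split normal cells into healthy, pyknosed or fragmented nuclei, and pyknosed cells into mitotic or apoptotic.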

[1] = 12 h, 1 µM, compound concentration 1 uM, replicate 1
[2] = 12 h, 1 µM, compound concentration 1 uM, replicate 2
[3] = 12 h, 10 µM, compound concentration 10 uM, replicate 1
[4] = 12 h, 10 µM, compound concentration 10 uM, replicate 2
[5] = 24 h, 1 µM, compound concentration 1 uM, replicate 1
[6] = 24 h, 1 µM, compound concentration 1 uM, replicate 2
[7] = 24 h, 10 µM, compound concentration 10 uM, replicate 1
[8] = 24 h, 10 µM, compound concentration 10 uM, replicate 2
[9] = 48 h, 1 µM, compound concentration 1 uM, replicate 1
[10] = 48 h, 1 µM, compound concentration 1 uM, replicate 2
[11] = 48 h, 10 µM, compound concentration 10 uM, replicate 1
[12] = 48 h, 10 µM, compound concentration 10 uM, replicate 2

## Cl.NC[C@@H]1O[C@H](C23CC4CC(CC(C4)C2)C3)Cc2c1ccc(O)c2O
[1]
  Population Apoptotic (%): 34%
  Population Fragmented Nuclei (%): 10%
  Population Healthy Nuclei (%): 49%
  Population Hoechst High Intensity Objects (%): 11%
  Population Membrane Permeable-Phenotype (%): 2%
  Population Mitochondria Different-Phenotype (%): 80%
  Population Mitotic Cells (%): 65%
  Population Normal (%): 88%
  Population Pyknosed Nuclei (%): 40%
  Population Tubulin-Different-Phenotype (%): 55%
  Total Cell Count: 321
[2]
  Population Apoptotic (%): 7%
  Population Fragmented Nuclei (%): 3%
  Population Healthy Nuclei (%): 47%
  Population Hoechst High Intensity Objects (%): 2%
  Population Membrane Permeable-Phenotype (%): 8%
  Population Mitochondria Different-Phenotype (%): 38%
  Population Mitotic Cells (%): 92%
  Population Normal (%): 97%
  Population Pyknosed Nuclei (%): 48%
  Population Tubulin-Different-Phenotype (%): 47%
  Total Cell Count: 267
[3]
  Population Apoptotic (%): 60%
  Population Fragmented Nuclei (%): 10%
  Population Healthy Nuclei (%): 8%
  Population Hoechst High Intensity Objects (%): 16%
  Population Membrane Permeable-Phenotype (%): 0%
  Population Mitochondria Different-Phenotype (%): 94%
  Population Mitotic Cells (%): 39%
  Population Normal (%): 83%
  Population Pyknosed Nuclei (%): 80%
  Population Tubulin-Different-Phenotype (%): 58%
  Total Cell Count: 245
[4]
  Population Apoptotic (%): 37%
  Population Fragmented Nuclei (%): 7%
  Population Healthy Nuclei (%): 6%
  Population Hoechst High Intensity Objects (%): 11%
  Population Membrane Permeable-Phenotype (%): 9%
  Population Mitochondria Different-Phenotype (%): 54%
  Population Mitotic Cells (%): 62%
  Population Normal (%): 88%
  Population Pyknosed Nuclei (%): 86%
  Population Tubulin-Different-Phenotype (%): 27%
  Total Cell Count: 204
[5]
  Population Apoptotic (%): 34%
  Population Fragmented Nuclei (%): 10%
  Population Healthy Nuclei (%): 65%
  Population Hoechst High Intensity Objects (%): 13%
  Population Membrane Permeable-Phenotype (%): 0%
  Population Mitochondria Different-Phenotype (%): 46%
  Population Mitotic Cells (%): 65%
  Population Normal (%): 86%
  Population Pyknosed Nuclei (%): 24%
  Population Tubulin-Different-Phenotype (%): 43%
  Total Cell Count: 389
[6]
  Population Apoptotic (%): 12%
  Population Fragmented Nuclei (%): 4%
  Population Healthy Nuclei (%): 67%
  Population Hoechst High Intensity Objects (%): 1%
  Population Membrane Permeable-Phenotype (%): 11%
  Population Mitochondria Different-Phenotype (%): 20%
  Population Mitotic Cells (%): 87%
  Population Normal (%): 98%
  Population Pyknosed Nuclei (%): 28%
  Population Tubulin-Different-Phenotype (%): 52%
  Total Cell Count: 310
[7]
  Population Apoptotic (%): 36%
  Population Fragmented Nuclei (%): 15%
  Population Healthy Nuclei (%): 10%
  Population Hoechst High Intensity Objects (%): 13%
  Population Membrane Permeable-Phenotype (%): 4%
  Population Mitochondria Different-Phenotype (%): 78%
  Population Mitotic Cells (%): 63%
  Population Normal (%): 86%
  Population Pyknosed Nuclei (%): 73%
  Population Tubulin-Different-Phenotype (%): 73%
  Total Cell Count: 258
[8]
  Population Apoptotic (%): 39%
  Population Fragmented Nuclei (%): 9%
  Population Healthy Nuclei (%): 14%
  Population Hoechst High Intensity Objects (%): 15%
  Population Membrane Permeable-Phenotype (%): 32%
  Population Mitochondria Different-Phenotype (%): 12%
  Population Mitotic Cells (%): 60%
  Population Normal (%): 84%
  Population Pyknosed Nuclei (%): 76%
  Population Tubulin-Different-Phenotype (%): 76%
  Total Cell Count: 205
[9]
  Population Apoptotic (%): 14%
  Population Fragmented Nuclei (%): 11%
  Population Healthy Nuclei (%): 80%
  Population Hoechst High Intensity Objects (%): 6%
  Population Membrane Permeable-Phenotype (%): 6%
  Population Mitochondria Different-Phenotype (%): 5%
  Population Mitotic Cells (%): 85%
  Population Normal (%): 93%
  Population Pyknosed Nuclei (%): 7%
  Population Tubulin-Different-Phenotype (%): 17%
  Total Cell Count: 773
[10]
  Population Apoptotic (%): 8%
  Population Fragmented Nuclei (%): 5%
  Population Healthy Nuclei (%): 83%
  Population Hoechst High Intensity Objects (%): 1%
  Population Membrane Permeable-Phenotype (%): 23%
  Population Mitochondria Different-Phenotype (%): 3%
  Population Mitotic Cells (%): 92%
  Population Normal (%): 98%
  Population Pyknosed Nuclei (%): 11%
  Population Tubulin-Different-Phenotype (%): 42%
  Total Cell Count: 440
[11]
  Population Apoptotic (%): 23%
  Population Fragmented Nuclei (%): 21%
  Population Healthy Nuclei (%): 10%
  Population Hoechst High Intensity Objects (%): 15%
  Population Membrane Permeable-Phenotype (%): 38%
  Population Mitochondria Different-Phenotype (%): 0%
  Population Mitotic Cells (%): 76%
  Population Normal (%): 84%
  Population Pyknosed Nuclei (%): 67%
  Population Tubulin-Different-Phenotype (%): 46%
  Total Cell Count: 286
[12]
  Population Apoptotic (%): 55%
  Population Fragmented Nuclei (%): 11%
  Population Healthy Nuclei (%): 24%
  Population Hoechst High Intensity Objects (%): 16%
  Population Membrane Permeable-Phenotype (%): 56%
  Population Mitotic Cells (%): 44%
  Population Normal (%): 83%
  Population Pyknosed Nuclei (%): 63%
  Population Tubulin-Different-Phenotype (%): 66%
  Total Cell Count: 190

Reference: ChEMBL document CHEMBL4689842, “EUbOPEN Chemogenomics Library wave 1” (2021)
